The source made the active and inactive calls.
What was measured:
[1] = molecular target: T1, Toll-like receptor 9 (Mus musculus) (UniProt Q9EQU3); experiment: Activation of mouse TLR9 expressed in HEK293 cells assessed as induction of NF-kappaB activity after 18 hrs by SEAP assay; format: cell-based
T1 sequence (whole entry): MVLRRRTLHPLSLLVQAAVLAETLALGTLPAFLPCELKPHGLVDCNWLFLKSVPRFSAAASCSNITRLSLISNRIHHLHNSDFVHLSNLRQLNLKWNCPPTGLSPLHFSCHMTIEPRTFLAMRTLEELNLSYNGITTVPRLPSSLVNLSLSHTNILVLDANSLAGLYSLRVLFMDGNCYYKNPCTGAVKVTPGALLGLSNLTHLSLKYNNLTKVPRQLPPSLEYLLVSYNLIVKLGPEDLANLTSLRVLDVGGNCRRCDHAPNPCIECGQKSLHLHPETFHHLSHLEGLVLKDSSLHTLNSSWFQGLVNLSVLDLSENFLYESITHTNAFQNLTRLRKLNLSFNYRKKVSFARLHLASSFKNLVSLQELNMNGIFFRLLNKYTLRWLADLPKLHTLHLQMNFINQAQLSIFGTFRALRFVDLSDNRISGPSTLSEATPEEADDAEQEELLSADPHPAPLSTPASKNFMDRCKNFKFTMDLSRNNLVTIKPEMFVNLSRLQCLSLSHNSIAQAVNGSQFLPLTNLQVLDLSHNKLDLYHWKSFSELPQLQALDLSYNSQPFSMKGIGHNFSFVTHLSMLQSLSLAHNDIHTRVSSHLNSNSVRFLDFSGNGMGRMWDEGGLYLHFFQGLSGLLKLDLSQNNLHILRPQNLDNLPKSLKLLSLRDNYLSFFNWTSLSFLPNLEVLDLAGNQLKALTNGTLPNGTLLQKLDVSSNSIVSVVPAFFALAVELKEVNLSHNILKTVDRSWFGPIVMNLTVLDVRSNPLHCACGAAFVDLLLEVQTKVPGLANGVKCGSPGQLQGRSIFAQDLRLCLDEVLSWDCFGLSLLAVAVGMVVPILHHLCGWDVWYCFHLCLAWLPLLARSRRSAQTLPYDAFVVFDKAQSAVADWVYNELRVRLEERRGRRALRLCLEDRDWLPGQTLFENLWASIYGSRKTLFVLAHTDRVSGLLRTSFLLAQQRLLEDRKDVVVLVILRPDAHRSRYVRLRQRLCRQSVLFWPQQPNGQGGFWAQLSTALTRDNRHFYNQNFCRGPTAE
In short: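 HEK293 cells stably expressing mouse TLR9 were grown in DMEM with 10% heat-inactivated FBS. At 80% confluence they were transiently transfected with a SEAP reporter plasmid (100 ng/well, lipofectamine) for 6 h. Medium was then replaced and agonists were added for 18 h. Supernatant SEAP was read with QuantiBlue substrate at 620-645 nm. Results are expressed as fold NF-κB activity over PBS control.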

[2] = molecular target: T1, Toll-like receptor 9 (Mus musculus); experiment: Induction of TLR9-mediated IL12 production in C57BL/6 mouse spleen cells after 24 hrs by ELISA; format: cell-based
In short: (§1)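 C57BL/6 mouse spleen cells were cultured with agonists at 0.1, 0.3, 1, 3 and 10 μg/mL for 24 h. Secreted IL-12 and IL-6 in the supernatants were measured by ELISA. Values are averages of triplicate wells from one representative of at least two independent experiments.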

[3] = molecular target: T1, Toll-like receptor 9 (Mus musculus); experiment: Induction of TLR9-mediated IL6 production in C57BL/6 mouse spleen cells after 24 hrs by ELISA; format: cell-based; in short: as §1
[4] = molecular target: T2, Toll-like receptor 9 (Homo sapiens) (UniProt Q9NR96); experiment: Induction of TLR9-mediated human B cell proliferation assessed as [3H]thymidine uptake after 56 hrs by scintillation counting
T2 sequence (whole entry): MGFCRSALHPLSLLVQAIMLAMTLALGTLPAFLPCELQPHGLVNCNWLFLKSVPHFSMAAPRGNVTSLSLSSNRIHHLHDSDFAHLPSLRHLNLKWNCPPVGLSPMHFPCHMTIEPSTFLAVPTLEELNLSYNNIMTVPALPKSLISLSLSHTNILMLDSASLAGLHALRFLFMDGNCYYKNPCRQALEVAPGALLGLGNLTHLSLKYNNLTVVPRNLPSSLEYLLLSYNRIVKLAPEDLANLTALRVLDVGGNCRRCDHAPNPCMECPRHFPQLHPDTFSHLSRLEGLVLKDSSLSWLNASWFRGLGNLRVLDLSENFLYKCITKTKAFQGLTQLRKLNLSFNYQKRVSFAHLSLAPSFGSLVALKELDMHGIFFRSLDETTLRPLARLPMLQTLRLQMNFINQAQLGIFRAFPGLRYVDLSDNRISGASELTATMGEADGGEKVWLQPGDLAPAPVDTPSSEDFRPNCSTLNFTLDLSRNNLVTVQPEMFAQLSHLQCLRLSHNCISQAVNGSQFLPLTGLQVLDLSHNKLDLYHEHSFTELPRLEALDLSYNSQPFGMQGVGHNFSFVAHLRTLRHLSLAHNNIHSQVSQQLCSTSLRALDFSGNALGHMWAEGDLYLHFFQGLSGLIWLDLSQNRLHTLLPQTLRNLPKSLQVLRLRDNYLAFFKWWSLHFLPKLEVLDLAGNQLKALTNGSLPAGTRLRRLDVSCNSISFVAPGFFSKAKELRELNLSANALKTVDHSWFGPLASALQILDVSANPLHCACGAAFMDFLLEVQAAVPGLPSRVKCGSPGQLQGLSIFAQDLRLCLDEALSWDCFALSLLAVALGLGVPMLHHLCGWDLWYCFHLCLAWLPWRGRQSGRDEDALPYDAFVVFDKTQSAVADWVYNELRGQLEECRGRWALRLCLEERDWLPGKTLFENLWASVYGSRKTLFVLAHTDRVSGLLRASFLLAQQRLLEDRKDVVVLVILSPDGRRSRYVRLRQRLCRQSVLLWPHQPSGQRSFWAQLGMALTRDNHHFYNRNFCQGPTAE
In short: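 B cells were purified from human PBMCs (healthy volunteers), about 1 × 10⁵ cells, and stimulated with various agonist concentrations for 56 h. Cells were then pulsed with 0.75 μCi [³H]-thymidine and harvested 16 h later. Incorporation was counted by scintillation and reported as cpm.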

Mus musculus = experiment: Immunostimulatory activity in C57BL/6 mouse assessed as increase in serum IL12 level at 1 mg/kg, sc after 2 hrs by ELISA; format: functional, organism-based; design: dose 1 mg/kg
In short: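 Female C57BL/6 mice (n=3) received a single subcutaneous agonist dose of 1 mg/kg. Blood was taken by retro-orbital bleeding 2 h later, and serum IL-12 was measured by sandwich ELISA. Values are the mean of three mice ± SD.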

Measured: Activity

Cc1cn([C@H]2C[C@H](OCCn3c(=O)n(CCO)c(=O)n(CCOP(=O)(S)O[C@H]4C[C@H](n5cc(C)c(=O)[nH]c5=O)O[C@@H]4COP(=O)(S)O[C@H]4[C@@H](O)[C@H](n5ccc(N)nc5=O)O[C@@H]4COP(=O)(S)O[C@H]4C[C@H](n5cc(C)c(=O)[nH]c5=O)O[C@@H]4COP(=O)(S)O[C@H]4C[C@H](n5cc(C)c(=O)[nH]c5=O)O[C@@H]4COP(=O)(S)O[C@H]4C[C@H](n5ccc6c(=O)[nH]c(N)nc65)O[C@@H]4COP(=O)(S)O[C@H]4[C@@H](O)[C@H](n5ccc(N)nc5=O)O[C@@H]4COP(=O)(S)O[C@H]4C[C@H](n5cc(C)c(=O)[nH]c5=O)O[C@@H]4COP(=O)(S)O[C@H]4[C@@H](O)[C@H](n5cnc6c(=O)[nH]c(N)nc65)O[C@@H]4COP(=O)(S)O[C@H]4C[C@H](n5cc(C)c(=O)[nH]c5=O)O[C@@H]4COP(=O)(S)O[C@H]4[C@@H](O)[C@H](n5ccc(N)nc5=O)O[C@@H]4COP(=O)(S)O[C@H]4C[C@H](n5cc(C)c(=O)[nH]c5=O)O[C@@H]4CO)c3=O)[C@@H](COP(=O)(S)O[C@H]3[C@@H](O)[C@H](n4ccc(N)nc4=O)O[C@@H]3COP(=O)(S)O[C@H]3C[C@H](n4cc(C)c(=O)[nH]c4=O)O[C@@H]3COP(=O)(S)O[C@H]3C[C@H](n4cc(C)c(=O)[nH]c4=O)O[C@@H]3COP(=O)(S)O[C@H]3C[C@H](n4ccc5c(=O)[nH]c(N)nc54)O[C@@H]3COP(=O)(S)O[C@H]3[C@@H](O)[C@H](n4ccc(N)nc4=O)O[C@@H]3COP(=O)(S)O[C@H]3C[C@H](n4cc(C)c(=O)[nH]c4=O)O[C@@H]3COP(=O)(S)O[C@H]3[C@@H](O)[C@H](n4cnc5c(=O)[nH]c(N)nc54)O[C@@H]3COP(=O)(S)O[C@H]3C[C@H](n4cc(C)c(=O)[nH]c4=O)O[C@@H]3COP(=O)(S)O[C@H]3[C@@H](O)[C@H](n4ccc(N)nc4=O)O[C@@H]3COP(=O)(S)O[C@H]3C[C@H](n4cc(C)c(=O)[nH]c4=O)O[C@@H]3CO)O2)c(=O)[nH]c1=O (stereo not given in full)
active: [1] Dose-dependent effect | [2] Dose-dependent effect | [3] Dose-dependent effect | [4] Dose-dependent effect | Mus musculus

— ChEMBL document CHEMBL1157912, “Impact of nature and length of linker incorporated in agonists on toll-like receptor 9-mediated immune responses” (J Med Chem, 2010)
